Measurements reported in ChEMBL document CHEMBL1914336, “Use of the hydantoin isostere to produce inhibitors showing selectivity toward the vesicular glutamate transporter versus the obligate exchange transporter system x(c)(-)” (Bioorg Med Chem Lett, 2011).

Assays:
[1] = molecular target: Excitatory amino acid transporter 2 (Homo sapiens) (UniProt P43004); test: Inhibition of EAAT2-mediated D-aspartate transport at 100 uM
Method in brief: (§1)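 Transport by EAAT1, EAAT2 or EAAT3 was measured with 25 μM D-aspartate as substrate and inhibitor present at 100 μM.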

[2] = Inhibition of VGLUT in rat synaptic vesicles assessed as inhibition of glutamate uptake
Method in brief: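 Dose–response for VGLUT inhibition in synaptic vesicles isolated from rat brain, using 250 μM L-glutamate as substrate. Uptake was corrected for non-specific uptake and normalized to protein; IC50 was taken from the dose curve.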

[3] = species on record: Rattus norvegicus; test: Inhibition of VGLUT in rat synaptic vesicles assessed as glutamate uptake at 5 mM relative to control; design: scale not given: the % may be the effect or the level left
Method in brief: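 Rat brain synaptic vesicles were isolated and VGLUT-mediated uptake of 250 μM L-glutamate was measured with inhibitor at 5 mM. Uptake was corrected for non-specific uptake, normalized to protein content and expressed as % of control.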

[4] = molecular target: T1, Cystine/glutamate transporter (Homo sapiens) (UniProt Q9UPY5); test: Inhibition of cystine/glutamate transporter in human SNB19 cells assessed as [3H]glutamate uptake at 500 uM; assay type: cell-based; design: scale not given: the % may be the effect or the level left; settings: SNB-19
T1 sequence (whole entry): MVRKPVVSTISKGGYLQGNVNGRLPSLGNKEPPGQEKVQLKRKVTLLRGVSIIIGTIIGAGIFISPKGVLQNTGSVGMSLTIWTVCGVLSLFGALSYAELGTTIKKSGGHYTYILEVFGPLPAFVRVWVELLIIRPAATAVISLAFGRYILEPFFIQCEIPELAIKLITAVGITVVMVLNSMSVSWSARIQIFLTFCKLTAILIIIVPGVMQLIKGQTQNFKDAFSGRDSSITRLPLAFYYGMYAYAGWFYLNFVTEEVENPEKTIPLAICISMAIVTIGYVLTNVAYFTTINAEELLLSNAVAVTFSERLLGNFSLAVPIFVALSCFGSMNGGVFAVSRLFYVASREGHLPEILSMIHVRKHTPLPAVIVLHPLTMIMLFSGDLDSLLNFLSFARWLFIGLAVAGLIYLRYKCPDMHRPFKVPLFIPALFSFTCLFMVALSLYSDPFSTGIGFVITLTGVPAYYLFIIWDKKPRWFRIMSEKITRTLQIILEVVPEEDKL
Method in brief: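 SNB19 glioma cells were kept under Na-free conditions and system xc−-mediated uptake of 100 μM L-glutamate was measured with inhibitor at 500 μM. Uptake was corrected for non-specific uptake and normalized to protein content.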

[5] = molecular target: Excitatory amino acid transporter 1 (Homo sapiens) (UniProt P43003); test: Inhibition of EAAT1-mediated D-aspartate transport at 100 uM; method in brief: as §1
Chain of Excitatory amino acid transporter 1 (Homo sapiens) (P43003 whole entry, the tested form may be a part): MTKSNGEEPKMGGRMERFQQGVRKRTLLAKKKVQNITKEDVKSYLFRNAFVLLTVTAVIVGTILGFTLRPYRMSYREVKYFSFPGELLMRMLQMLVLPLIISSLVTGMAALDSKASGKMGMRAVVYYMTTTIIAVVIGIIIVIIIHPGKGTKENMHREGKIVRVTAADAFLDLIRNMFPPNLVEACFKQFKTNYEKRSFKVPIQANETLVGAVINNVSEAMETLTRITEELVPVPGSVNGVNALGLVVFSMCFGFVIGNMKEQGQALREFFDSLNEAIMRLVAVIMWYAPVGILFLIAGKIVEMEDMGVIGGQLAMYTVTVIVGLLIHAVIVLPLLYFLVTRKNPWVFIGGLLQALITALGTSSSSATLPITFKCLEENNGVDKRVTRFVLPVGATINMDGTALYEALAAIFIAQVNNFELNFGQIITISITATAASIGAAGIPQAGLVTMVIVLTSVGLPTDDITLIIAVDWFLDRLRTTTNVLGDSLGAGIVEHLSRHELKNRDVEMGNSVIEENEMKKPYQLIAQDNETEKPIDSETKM

[6] = molecular target: Excitatory amino acid transporter 3 (Homo sapiens) (UniProt P43005); test: Inhibition of EAAT3-mediated D-aspartate transport at 100 uM
Chain of Excitatory amino acid transporter 3 (Homo sapiens) (P43005 whole entry, looked up, the tested form may be a part): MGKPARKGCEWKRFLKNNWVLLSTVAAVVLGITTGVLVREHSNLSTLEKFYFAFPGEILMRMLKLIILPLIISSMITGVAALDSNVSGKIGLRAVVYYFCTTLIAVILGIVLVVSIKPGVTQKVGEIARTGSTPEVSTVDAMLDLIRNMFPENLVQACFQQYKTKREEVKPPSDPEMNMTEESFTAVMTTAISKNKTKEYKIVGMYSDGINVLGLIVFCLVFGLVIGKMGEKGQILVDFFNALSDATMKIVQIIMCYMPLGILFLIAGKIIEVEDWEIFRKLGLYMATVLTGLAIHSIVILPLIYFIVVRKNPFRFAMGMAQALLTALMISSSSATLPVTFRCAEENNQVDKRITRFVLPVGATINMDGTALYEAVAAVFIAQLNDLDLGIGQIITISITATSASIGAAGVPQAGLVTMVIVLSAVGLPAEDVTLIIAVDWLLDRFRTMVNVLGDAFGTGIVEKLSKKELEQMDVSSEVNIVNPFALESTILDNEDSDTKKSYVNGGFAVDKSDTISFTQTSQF

[7] = species on record: Rattus norvegicus; test: Inhibition of VGLUT in rat synaptic vesicles assessed as glutamate uptake at 500 uM relative to control; design: scale not given: the % may be the effect or the level left

Chain of Excitatory amino acid transporter 2 (Homo sapiens) (P43004 whole entry, the tested form may be a part): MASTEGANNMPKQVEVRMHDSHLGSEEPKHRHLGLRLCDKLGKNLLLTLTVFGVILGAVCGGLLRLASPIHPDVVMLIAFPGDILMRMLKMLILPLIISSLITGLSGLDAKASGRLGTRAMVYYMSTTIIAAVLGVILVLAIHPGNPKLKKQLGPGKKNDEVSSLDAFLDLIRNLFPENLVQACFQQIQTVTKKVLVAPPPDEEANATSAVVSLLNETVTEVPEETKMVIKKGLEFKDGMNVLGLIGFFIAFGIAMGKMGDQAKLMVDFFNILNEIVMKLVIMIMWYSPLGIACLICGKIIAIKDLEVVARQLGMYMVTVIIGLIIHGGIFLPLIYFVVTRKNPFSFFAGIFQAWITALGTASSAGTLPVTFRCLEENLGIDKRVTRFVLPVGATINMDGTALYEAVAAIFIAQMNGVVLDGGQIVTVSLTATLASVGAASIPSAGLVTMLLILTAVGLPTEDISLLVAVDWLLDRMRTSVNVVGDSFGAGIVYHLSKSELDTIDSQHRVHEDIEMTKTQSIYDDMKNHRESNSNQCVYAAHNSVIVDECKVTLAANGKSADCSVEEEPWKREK

| Activity [3] [%] | Activity [4] [%] | Structure (SMILES) | further results |
| --- | --- | --- | --- |
| 6 | 51 | O=C1NC(=O)C(c2ccc(C3NC(=O)NC3=O)s2)N1 (stereo not given) | inhibition [1]: < 12%; IC50 [2]: 511 µM; inhibition [5]: < 12%; inhibition [6]: < 12% |
| 74 | 92 | O=C1NC(c2cccc3ccccc23)C(=O)N1CCCCN1C(=O)NC(c2cccc3ccccc23)C1=O (stereo not given) | – |
| 87 | 85 | O=C1NC(=O)C(c2ccc(-c3cccs3)s2)N1 (stereo not given) | – |
| 81 | 81 | O=C1NC(=O)C(c2c3ccccc3cc3ccccc23)N1 (stereo not given) | – |
| 23 | 87 | CN(C)c1ccc(C2NC(=O)NC2=O)cc1 (stereo not given) | – |
| 79 | 118 | O=C1NC(=O)C(c2csc3ccccc23)N1 (stereo not given) | – |
| 121 | 100 | O=C1NC(=O)C(c2ccccc2S(=O)(=O)O)N1 (stereo not given) | – |
| 37 | 104 | O=C1NC(=O)C(c2ccc(-c3ccc(C(=O)O)cc3)cc2)N1 (stereo not given) | – |
| 111 | 95 | O=C1NC(=O)C(c2cccnc2)N1 (stereo not given) | – |
| 93 | 87 | Cc1cc(C2NC(=O)NC2=O)sc1C (stereo not given) | – |
| 63 | 90 | CN(C)c1ccc(/C=C/C2NC(=O)NC2=O)cc1 (stereo not given) | – |
| 91 | 83 | O=C1NC(=O)C(c2cccc3ccccc23)N1 (stereo not given) | – |
| 95 | 93 | COC(=O)c1ccc(-c2ccc(C3NC(=O)NC3=O)cc2)cc1 (stereo not given) | – |
| 11 | 100 | O=C1NC(=O)C(c2ccc(S(=O)(=O)O)cc2S(=O)(=O)O)N1 (racemic) | – |
| 80 | 53 | O=C1NC(=O)C(Cc2ccccc2)N1 (stereo not given) | – |
| 5 | 49 | O=Cc1ccc(C2NC(=O)NC2=O)s1 (racemic) | inhibition [1]: < 12%; IC50 [2]: 355 µM; inhibition [5]: < 12%; inhibition [6]: < 12% |
| 0 | 82 | Nc1c(/N=N/c2ccc(-c3ccc(/N=N/c4cc(S(=O)(=O)O)c5ccccc5c4N)cc3)cc2)cc(S(=O)(=O)O)c2ccccc12 | Activity [7]: 31% |
| 90 | 22 | N[C@@H](CS)C(=O)O | – |
| 97 | 80 | O=C1NC(c2cccc3ccccc23)C(=O)N1CCCN1C(=O)NC(c2cccc3ccccc23)C1=O (stereo not given) | – |
| 75 | 65 | O=C1NC(=O)C(c2ccc(Br)s2)N1 (stereo not given) | – |
| 103 | 82 | O=C1NC(=O)C(c2c[nH]cn2)N1 (stereo not given) | – |
| 78 | 85 | O=C1NC(=O)C(c2ccc(C3NC(=O)NC3=O)cc2)N1 (stereo not given) | – |
| 76 | 66 | Cc1ccc(C2NC(=O)NC2=O)s1 (stereo not given) | – |
